The species named for one test is Rattus norvegicus. The test can be described thus: in vitro Agonist activity (inhibition of growth hormone release) on cultured rat pituitary cells. The test is classed as functional, cell-based. The note with it: Pituitary gland cell. Put shortly: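 Anterior pituitary cells from adult male rats were dispersed with trypsin/DNase and cultured 4–5 days at about 200 000 cells/well. GH in the medium was measured by double-antibody RIA.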

Test [1] concerns the target Somatostatin receptor type 5 (Homo sapiens, UniProt P35346). The test can be described thus: Binding affinity was determined on cloned human somatostatin receptor-1 (hsst5).
Test [2] concerns the target Somatostatin receptor type 1 (Homo sapiens, UniProt P30872). Kind of test: Binding affinity was determined on cloned human somatostatin receptor-1 (hsst1). The method in brief: (§1)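 Membranes from CHO-K1 cells stably transfected with human sst1, sst2 or sst4 (calcium phosphate, G418 selection), resuspended in 10 mM Tris-HCl. Filtered on GF/C; nonspecific binding measured with 1.0 μM SRIF. Kd from concentration-dependent displacement.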

For test [3], the target named is Somatostatin receptor type 4 (Homo sapiens, UniProt P31391). The test can be described thus: Binding affinity was determined on cloned human somatostatin receptor-1 (hsst4). Put shortly: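 Membranes from CHO-K1 cells stably transfected with human sst1, sst2 or sst4 (calcium phosphate, G418 selection), resuspended in 10 mM Tris-HCl. Incubated 30 min at 37 °C with 0.05 nM [125I]Tyr11-SRIF (sst1, sst4) or [125I]MK-678 (sst2) in HEPES pH 7.4 with BSA, MgCl2 and protease inhibitors. Filtered on GF/C; nonspecific binding measured with 1.0 μM SRIF. Kd from concentration-dependent displacement.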
Somatostatin receptor type 4, sequence (P31391 whole entry): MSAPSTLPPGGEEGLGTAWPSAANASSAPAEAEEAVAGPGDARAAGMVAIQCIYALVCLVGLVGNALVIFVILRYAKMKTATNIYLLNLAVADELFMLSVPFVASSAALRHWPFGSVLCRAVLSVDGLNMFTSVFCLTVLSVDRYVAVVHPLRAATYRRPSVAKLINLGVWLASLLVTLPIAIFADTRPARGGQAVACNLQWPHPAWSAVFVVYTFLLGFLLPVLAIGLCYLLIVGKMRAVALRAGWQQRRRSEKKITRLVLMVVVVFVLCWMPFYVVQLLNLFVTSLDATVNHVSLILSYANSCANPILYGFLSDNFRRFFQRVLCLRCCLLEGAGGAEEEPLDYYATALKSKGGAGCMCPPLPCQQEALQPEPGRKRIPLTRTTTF

The target in test [4] is Somatostatin receptor type 3 (Homo sapiens, UniProt P32745). The test can be described thus: Binding affinity was determined on cloned human somatostatin receptor-1 (hsst3).
Somatostatin receptor type 3, sequence (P32745 whole entry): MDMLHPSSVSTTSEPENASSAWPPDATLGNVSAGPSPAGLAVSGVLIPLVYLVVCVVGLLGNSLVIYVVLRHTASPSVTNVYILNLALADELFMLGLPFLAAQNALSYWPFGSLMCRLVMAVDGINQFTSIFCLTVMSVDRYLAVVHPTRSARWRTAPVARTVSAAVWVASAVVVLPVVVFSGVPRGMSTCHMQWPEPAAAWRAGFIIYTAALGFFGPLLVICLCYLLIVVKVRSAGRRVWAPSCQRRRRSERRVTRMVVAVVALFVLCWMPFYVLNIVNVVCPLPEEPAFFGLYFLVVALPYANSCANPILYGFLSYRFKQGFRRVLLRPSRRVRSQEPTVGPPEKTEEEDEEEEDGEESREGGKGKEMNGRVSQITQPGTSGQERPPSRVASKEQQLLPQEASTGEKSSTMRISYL
Test [5] deals with Somatostatin receptor type 2 (Homo sapiens, UniProt P30874). The test can be described thus: Binding affinity was determined on cloned human somatostatin receptor-1 (hsst2). The method in brief: as §1
Somatostatin receptor type 2, sequence (P30874 whole entry): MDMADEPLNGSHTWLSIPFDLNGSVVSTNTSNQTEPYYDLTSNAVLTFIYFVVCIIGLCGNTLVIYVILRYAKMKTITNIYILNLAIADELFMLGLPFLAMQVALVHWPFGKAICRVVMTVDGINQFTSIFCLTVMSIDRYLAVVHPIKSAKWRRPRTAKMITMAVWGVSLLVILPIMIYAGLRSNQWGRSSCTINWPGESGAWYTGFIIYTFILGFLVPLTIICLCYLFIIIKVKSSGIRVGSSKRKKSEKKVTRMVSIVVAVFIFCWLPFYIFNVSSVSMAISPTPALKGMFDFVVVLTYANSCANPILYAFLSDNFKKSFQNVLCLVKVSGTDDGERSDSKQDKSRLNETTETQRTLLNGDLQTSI

Where a SMILES comes first, the peptide text is derived from it. Bridges are numbered along the chain shown (N, C = ends). [ ]: non-standard residue; d: D form. NMeY = CN[C@@H](Cc1ccc(O)cc1)C(=O)O; NMeT = CN[C@H](C(=O)O)[C@@H](C)O; NMeK = CN[C@@H](CCCCN)C(=O)O; NMeC = CN[C@@H](CS)C(=O)O

Somatostatin receptor type 1, sequence (P30872 whole entry): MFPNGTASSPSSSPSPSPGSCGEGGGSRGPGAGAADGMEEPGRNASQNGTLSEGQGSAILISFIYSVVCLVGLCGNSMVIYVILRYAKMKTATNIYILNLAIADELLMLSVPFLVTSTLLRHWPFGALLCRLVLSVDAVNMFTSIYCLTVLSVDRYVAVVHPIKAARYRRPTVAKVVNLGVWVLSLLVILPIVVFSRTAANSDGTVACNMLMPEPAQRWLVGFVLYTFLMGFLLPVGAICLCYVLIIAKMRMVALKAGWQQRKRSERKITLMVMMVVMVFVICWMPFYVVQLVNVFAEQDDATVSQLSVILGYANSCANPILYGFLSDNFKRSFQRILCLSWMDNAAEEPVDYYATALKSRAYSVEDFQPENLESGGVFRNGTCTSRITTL
Somatostatin receptor type 5, sequence (P35346 whole entry): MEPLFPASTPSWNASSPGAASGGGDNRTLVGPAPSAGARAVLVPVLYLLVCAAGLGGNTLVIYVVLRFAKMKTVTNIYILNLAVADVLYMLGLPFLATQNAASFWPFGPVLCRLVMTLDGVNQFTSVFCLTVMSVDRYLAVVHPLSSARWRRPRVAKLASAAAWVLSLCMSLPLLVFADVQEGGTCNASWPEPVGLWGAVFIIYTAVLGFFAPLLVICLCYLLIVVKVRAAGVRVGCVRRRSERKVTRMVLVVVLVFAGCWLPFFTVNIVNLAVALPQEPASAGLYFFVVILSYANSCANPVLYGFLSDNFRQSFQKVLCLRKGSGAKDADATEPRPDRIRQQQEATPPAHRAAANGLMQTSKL

Broadly, the IC50 is the concentration that inhibits the measured activity by half. The compound `C[C@@H](O)[C@@H]1NC(=O)[C@H](CCCCN)NC(=O)[C@@H](Cc2c[nH]c3ccccc23)NC(=O)[C@H](Cc2ccccc2)NC(=O)[C@@H](NC(=O)[C@H](N)Cc2ccccc2)CSSC[C@@H](C(=O)N(C)[C@H](C(N)=O)[C@@H](C)O)NC1=O` returned an IC50 in the test listed under Rattus norvegicus of 28.8 nM.
The same measure, in the same setting: then `C[C@@H](O)[C@H](NC(=O)[C@@H]1CSSC[C@H](N(C)C(=O)[C@H](N)Cc2ccccc2)C(=O)N[C@@H](Cc2ccccc2)C(=O)N[C@H](Cc2c[nH]c3ccccc23)C(=O)N[C@@H](CCCCN)C(=O)N[C@@H]([C@@H](C)O)C(=O)N1)C(N)=O`, with 0.36 nM.
Usually Kd stands for a measure of binding affinity in units of concentration. A high value points to lower affinity. Consider `CN[C@H](Cc1ccccc1)C(=O)N[C@H]1CSSC[C@@H](C(=O)N[C@H](C(N)=O)[C@@H](C)O)NC(=O)[C@H]([C@@H](C)O)NC(=O)[C@H](CCCCN)NC(=O)[C@@H](Cc2c[nH]c3ccccc23)NC(=O)[C@H](Cc2ccccc2)NC1=O`, for which the Kd in test [1] was 4.89 nM; in test [2], 316 nM; in test [3], above 1000 nM; in test [4], 17.9 nM; in test [5], 1.03 nM.
In the test filed under Rattus norvegicus, `C[C@@H](O)[C@H](NC(=O)[C@@H]1CSSC[C@H](NC(=O)[C@H](N)Cc2ccccc2)C(=O)N[C@@H](Cc2ccccc2)C(=O)N[C@H](Cc2c[nH]c3ccccc23)C(=O)N[C@@H](CCCCN)C(=O)N[C@@H]([C@@H](C)O)C(=O)N1)C(N)=O` displayed an IC50 of 0.16 nM.
`C[C@@H](O)[C@H](NC(=O)[C@@H]1CSSC[C@H](NC(=O)[C@@H](N)Cc2ccc(O)cc2)C(=O)N[C@@H](Cc2ccccc2)C(=O)N[C@H](Cc2c[nH]c3ccccc23)C(=O)N[C@@H](CCCCN)C(=O)N[C@@H]([C@@H](C)O)C(=O)N1)C(N)=O` (H-YCF[dW]KTCT-NH2; disulfide 2-7) returned an IC50 in the test filed under Rattus norvegicus of 1.11 nM.
`C[C@@H](O)[C@H](NC(=O)[C@@H]1CSSC[C@H](NC(=O)[C@@H](N)Cc2ccc(O)cc2)C(=O)N[C@@H](Cc2ccccc2)C(=O)N[C@H](Cc2c[nH]c3ccccc23)C(=O)N[C@@H](CCCCN)C(=O)N[C@@H]([C@@H](C)O)C(=O)N1C)C(N)=O` (H-YCF[dW]KT[NMeC]T-NH2; disulfide 2-7) showed a Kd in test [5] of 56.2 nM.
The compound `C[C@@H](O)[C@H](NC(=O)[C@@H]1CSSC[C@H](NC(=O)[C@@H](N)Cc2ccc(O)cc2)C(=O)N[C@@H](Cc2ccccc2)C(=O)N[C@H](Cc2c[nH]c3ccccc23)C(=O)N[C@@H](CCCCN)C(=O)N(C)[C@@H]([C@@H](C)O)C(=O)N1)C(N)=O` (H-YCF[dW]K[NMeT]CT-NH2; disulfide 2-7) had a Kd in test [3] of 1000 nM.
The compound `C[C@@H](O)[C@H](NC(=O)[C@@H]1CSSC[C@H](NC(=O)[C@@H](N)Cc2ccc(O)cc2)C(=O)N[C@@H](Cc2ccccc2)C(=O)N[C@H](Cc2c[nH]c3ccccc23)C(=O)N(C)[C@@H](CCCCN)C(=O)N[C@@H]([C@@H](C)O)C(=O)N1)C(N)=O` (H-YCF[dW][NMeK]TCT-NH2; disulfide 2-7) returned an IC50 in the test filed under Rattus norvegicus of 27.4 nM.
For the compound `CN[C@@H](Cc1ccc(O)cc1)C(=O)N[C@H]1CSSC[C@@H](C(=O)N[C@H](C(N)=O)[C@@H](C)O)NC(=O)[C@H]([C@@H](C)O)NC(=O)[C@H](CCCCN)NC(=O)[C@@H](Cc2c[nH]c3ccccc23)NC(=O)[C@H](Cc2ccccc2)NC1=O` (H-[NMeY]CF[dW]KTCT-NH2; disulfide 2-7), the Kd in test [2] was determined as 811 nM; in test [5], 9.74 nM.

These data come from ChEMBL document CHEMBL1134652, “N-Methyl scan of somatostatin octapeptide agonists produces interesting effects on receptor subtype specificity” (J Med Chem, 2001).
